Measurements published in paper PMC4407803 (Journal of medicinal chemistry, 2015).
Read-outs that look alike come from different tables or passages of the source.

Assays:
[1] = test system: Jurkat cells (human T-cell leukemia); assay: In vitro antiproliferative activity; format: cell-based; conditions: 72 h, read-out: IC50 Jurkat
How it was run: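 Cells grown in RPMI-1640; 8 × 10^3 cells per well, pre-incubated 18 h at 37 °C, 5% CO2. Medium replaced with fresh medium containing test compound at several concentrations (from 10 mM DMSO stocks; DMSO ≤0.25% final), 72 h at 37 °C.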

[2] = test system: BNL 1ME A.7R.1 hepatocellular carcinoma tumors; assay: In vivo antitumor activity, syngeneic hepatocellular carcinoma model; conditions: Balb/c mice; for tumor growth inhibition vs control (significance): 5 mg/kg intraperitoneally daily
How it was run: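 Male Balb/c mice, 8 weeks old, injected subcutaneously in the dorsal region with 10^7 BNL 1ME A.7R.1 cells in 200 μL sterile PBS. At about 100 mm3, mice were randomized into four groups of 5. Tumors measured by caliper daily for 7 days; V = AB2/2.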

[3] = test system: panel of seven human cancer cell lines; assay: Antiproliferative activity over the panel of seven human cancer cell lines; format: cell-based
How it was run: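 Jurkat, RS4;11 and HL-60 cells grown in RPMI-1640; MCF-7, A549, HeLa and HT-29 cells in DMEM; both media with 10% FBS plus penicillin/streptomycin. 8 × 10^3 cells/well settled 18 h at 37 °C, 5% CO2, then exposed to graded compound for 72 h. DMSO ≤0.25%. MTT viability read.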

[4] = test system: PBL not stimulated with PHA; assay: Cytotoxicity in noncancer cells, resting PBL; format: cell-based; conditions: Homo sapiens, 72 h, read-out: IC50 PBLresting
How it was run: (§1)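 Peripheral blood lymphocytes from healthy donors isolated on a Lymphoprep gradient, washed, held overnight at 1.0 × 10^6 cells/mL in RPMI-1640 with 10% FBS. Nonadherent cells reseeded at 5 × 10^5 cells/mL. PHA-stimulated set received 2.5 μg/mL PHA; resting set had no PHA. Graded compound for 72 h; viability by MTT.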

[5] = test system: BL6-B16 murine melanoma tumor blood vessels; assay: Antivascular activity in vivo, CD31 vessel count in BL6-B16 melanoma; conditions: 30 mg/kg ip, 24 h, C57BL/6 mice, P < 0.05
How it was run: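 Six-week-old C57BL/6 mice received 10^5 BL6-B16 melanoma cells in PBS subcutaneously in the dorsolateral flank. At 300 mm3 tumor volume, a single ip dose of 30 mg/kg in DMSO (50 μL) was given. Tumors excised 24 h later, OCT-embedded, frozen, cut into 4–5 μm cryosections. Stained with rat anti-mouse CD31 (1:200) and biotinylated anti-rat secondary. CD31+ vessels counted in 5 fields/section (40× objective); five mice/group.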

[6] = test system: chick embryo chorioallantoic membrane (CAM) blood vessels; assay: CAM assay in fertilized chicken eggs; format: in vivo
HeLa cells [7] = assay: Mitochondrial membrane potential; format: cell-based, human; conditions: 24 or 48 h
How it was run: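 HeLa cells exposed to compound for 24 or 48 h, then stained with H2-DCFDA for reactive oxygen species. Fluorescence read by flow cytometry. Parallel JC-1 staining assessed mitochondrial membrane potential. Three independent experiments.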

[8] = Body weight during in vivo antitumor treatment; parameters: species or system Balb/c mice; conditions: 3g at the higher dose (10 mg/kg ip)
HeLa cells [9] = assay: Western blot analysis of caspases and Bcl-2 family proteins; format: cell-based, human; conditions: for Mcl-1 expression: 48 h, 100 and 250 nM
How it was run: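 Treated HeLa cells washed in cold PBS and lysed on ice for 30 min. Lysates cleared at 15000g, 4 °C, for 10 min; protein measured by BCA. 10 μg protein resolved on 7.5–15% SDS-PAGE and transferred to PVDF. Membranes blocked in 5% BSA/Tween-PBS overnight at 4 °C. Primary antibodies (e.g., Mcl-1) applied 2 h at room temperature, then peroxidase secondary for 60 min; ECL detection. β-actin reprobe used as loading control.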

HUVECs [10] = assay: Disruption of HUVEC capillary-like tubules on Matrigel; format: cell-based, human; conditions: 1 h or 3 h incubation
How it was run: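 HUVECs isolated from umbilical cord veins, kept in M200 with low-serum growth supplement, and used at passages 1–6. Matrigel gelled 30 min at 37 °C, overlaid with 6 × 10^4 cells; tubules allowed to form for 6 h. Compound then added for 1 or 3 h. Five fields/well photographed at 10×. Image analysis quantified tubule length, mesh area/number, % area covered and branch points. Three independent experiments.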

HUVECs [11] = assay: HUVEC motility; format: cell-based, human
How it was run: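 Primary cord-vein HUVECs (passages 1–6) grown to confluence (1 × 10^5 seeded) on 0.1% collagen type I. Monolayer scratched with a pipet tip, washed with PBS, then exposed to test compound. Wells photographed at intervals (6 and 24 h). Wound width measured in four areas and compared with initial width. Three independent experiments; significance versus untreated control.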

Jurkat and HeLa cells = assay: Flow cytometric analysis of cell cycle distribution; format: cell-based, human; conditions: for lowest concentration giving a rise in G2/M cells: 24 h treatment
How it was run: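 5 × 10^5 HeLa or Jurkat cells exposed to graded compound concentrations for 24 h. Cells collected, fixed in ice-cold 70% ethanol, treated with lysis buffer containing RNase A and 0.1% Triton X-100, then stained with propidium iodide. DNA content measured by flow cytometry; phase distribution derived from DNA histograms.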

PBL stimulated with PHA = assay: Cytotoxicity in noncancer cells, PHA-stimulated PBL; format: cell-based; conditions: Homo sapiens, 72 h, read-out: IC50 PBLPHA
How it was run: as §1

HeLa cells [12] = assay: Annexin-V/PI apoptosis assay; format: cell-based, human; conditions: 24 or 48 h
How it was run: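 HeLa cells exposed to test compound for 24 or 48 h. Cells harvested and double-stained with annexin-V-FITC and PI. Surface phosphatidylserine exposure read by flow cytometry.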

[13] = read-out: average IC50 over the seven cell lines
[14] = read-out: IC50 values range in the seven cell lines

COc1ccc(/C=C\c2cc(OC)c(OC)c(OC)c2)cc1O [CA-4, combretastatin A-4]
IC50 [1]: 5 ± 0.6 nM

COc1ccc(/C=C\c2cc(OC)c(OC)c(OC)c2)cc1OP(=O)([O-])[O-].[Na+].[Na+] [CA-4P, combretastatin A-4 phosphate, reference compound]
tumor growth inhibition vs control (significance) [2]: significant relative to the control

COC(=O)c1oc2ccccc2c1Nc1cc(OC)c(OC)c(OC)c1 [Compound 3a, Methyl 3-[(3,4,5-Trimethoxyphenyl)amino]benzofuran-2-carboxylate]
IC50 [3, 13]: 3300 nM

COC(=O)c1oc2cc(OC)ccc2c1Nc1cc(OC)c(OC)c(OC)c1 [Compound 3g, Methyl 3-(3,4,5-Trimethoxyphenylamino)-6-methoxybenzofuran-2-carboxylate]
IC50 [4]: > 10000 nM
reduction in number of CD31-positive tumor vessels [5]: about 20%
blood vessel number, compound alone ([6]; 100 pmol/egg, without FGF): did not induce blood vessels to increase in number
FGF-induced increase of blood vessels ([6]; FGF 100 ng/egg, even at 1 pmol/egg): strongly reduced
ROS production (H2-DCFDA) (HeLa cells [7]): production of significant amounts of ROS
mitochondrial transmembrane potential (JC-1) (HeLa cells [7]): time- and concentration-dependent increase in the proportion of cells with depolarized mitochondria
IC50 [3, 14]: 0.3 to 27 nM
body weight change during treatment [8]: only a small decrease in body weight
caspase activation (immunoblot) (HeLa cells [9]): activation of caspase-9 and caspase-3 in a time- and concentration-dependent manner
Mcl-1 expression (HeLa cells [9]): strongly down-regulated
effect on preformed HUVEC tubule-like network (HUVECs [10]): clearly disrupted the network of HUVECs
concentration with statistically significant arrest of HUVEC motility (HUVECs [11]; 6 h incubation): 25 nM
concentration with highly significant arrest of HUVEC motility (HUVECs [11]; after 24 h, lowest tested concentration): 5 nM
HUVEC motility (HUVECs [11]; scratch wound): very efficient in arresting cell motility
lowest concentration giving a rise in G2/M cells (Jurkat and HeLa cells): 60 nM
tumor growth inhibition vs control (significance) [2]: did not reach statistical significance
reduction in tumor growth compared with vehicle ([2]; 10 mg/kg intraperitoneally daily): 44.5%
IC50 (PBL stimulated with PHA): > 10000 nM
apoptosis (annexin-V) (HeLa cells [12]): accumulation of annexin-V positive cells

CCOC(=O)c1oc2cc(OC)ccc2c1Nc1cc(OC)c(OC)c(OC)c1 [Compound 3h, Ethyl 3-(3,4,5-Trimethoxyphenylamino)-6-methoxybenzofuran-2-carboxylate]
IC50 [4]: > 10000 nM
ROS production (H2-DCFDA) (HeLa cells [7]): production of significant amounts of ROS
mitochondrial transmembrane potential (JC-1) (HeLa cells [7]): time- and concentration-dependent increase in the proportion of cells with depolarized mitochondria
IC50 [3, 14]: 13 to 100 nM
IC50 [3, 13]: 34 nM
caspase activation (immunoblot) (HeLa cells [9]): activation of caspase-9 and caspase-3 in a time- and concentration-dependent manner
Mcl-1 expression (HeLa cells [9]): strongly down-regulated
cells arrested in G2/M (Jurkat and HeLa cells; 24 h, at higher concentrations): more than 70%
lowest concentration giving a rise in G2/M cells (Jurkat and HeLa cells): 60 nM
apoptosis (annexin-V) (HeLa cells [12]): accumulation of annexin-V positive cells

COC(=O)c1oc2c(OC)cccc2c1Nc1cc(OC)c(OC)c(OC)c1 [Compound 3i, Methyl 3-(3,4,5-Trimethoxyphenylamino)-7-methoxybenzofuran-2-carboxylate]
IC50 [3, 13]: 370 nM

CCOC(=O)c1oc2c(OC)cccc2c1Nc1cc(OC)c(OC)c(OC)c1 [Compound 3j, Ethyl 3-(3,4,5-Trimethoxyphenylamino)-7-methoxybenzofuran-2-carboxylate]
IC50 [3, 13]: 670 nM
